# Screening data as filed in PubChem BioAssay.
# The list is not random: actives were taken first. Their share in the collection is about 1.8%.
# eIF4H inh = inhibitors of RNA binding by human eIF4H; 290,000 tested, 0.94% active; inhibition, % at 35 µM; Q15056; eIF4H fluorescence polarization binding assay;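 note: calls also rest on retests at 20 µM and on dose response follow-up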
# MLLE-PAM2 inh = inhibitors of microRNA-mediated deadenylation, human PABP1 MLLE binding; P11940; GST-MLLE / FITC-PAM2 fluorescence polarization; inhibition, % at 20 µM; 360,000 tested, 0.36% active; AID 588489; in the data active = inhibition above about 35%, passing the limit was not always enough;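 note: plate controls were DMSO wells with GST-MLLE for no effect and wells lacking GST-MLLE protein for full effect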
# PABP FP inh = PABP-poly(A) binding inhibition; P11940; 290,000 tested, 1% active; calls only at 35 µM; AID 2014; PABP-poly(A) RNA binding, fluorescence polarization;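 note: calls also rest on retests at 20 µM and on dose response follow-up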
# MT1-MMP act inh = MT1-MMP (human) activation inhibition; P50281; HT1080 RFP-PRO-GFP cells, GFP/RFP ratio fluorescence, overnight; percent of plate control window, DMSO zero; GFP/RFP ratio change, % at 20 µM; 360,000 tested, 0.061% active; AID 651647;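 active = GFP/RFP ratio change of at least 30% with cell ATP level not reduced by more than half and red fluorescence within 50% of control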
#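 system = RFP-PRO-GFP reporter HT1080 cells | dosing = 20 µM single dose, 1% DMSO | timing = overnight cell settling, then overnight compound exposure, 37 °C, 5% CO2 | read-out basis = GFP/RFP fluorescence ratio | controls = DMSO and RFP-L50D-GFP cell wells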
# SKN-1 block = blocks SKN-1 activity in C. elegans; inhibition, % at 21.8 µM; 360,000 tested, 0.49% active; AID 624304; C. elegans VP596 Pgst-4::GFP/RFP ratio, acrylamide-induced, 24 h;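 active = interference check ratio from 0.5 to 1.5 plus GFP to RFP signal ratio inhibition reaching or exceeding a fixed threshold, cut at about 30% in these data, passing the limit was not always enough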
# * = called active by the depositor; i = inactive; ? = inconclusive; / = not tested or not shown; + = active, no number. Unless noted, the rule behind the calls is not given here.
SMILES,eIF4H inh,MLLE-PAM2 inh,PABP FP inh,MT1-MMP act inh,SKN-1 block
Cc1[nH]c2ccccc2c1/C=C/C(=O)c1ccncc1,72*,-75,+,-9,0
Cc1cc(O)cc2c1C(=O)/C(=C/c1ccco1)O2,61*,-11,+,-28,22
CC(=O)N[C@H]1[C@H]([C@H](O)[C@H](O)CO)O[C@](O)(C(=O)O)C[C@@H]1O,/,3,/,-3,2
COc1ccc2cc(OCC(=O)NNC(=O)Nc3ccc(C(C)=O)cc3)ccc2c1,-12,16,i,4,9
CCCc1cc(=O)oc2cc(OC3CCCCC3=O)ccc12 (stereo unspecified),89*,-2,+,-1,-4
O=C(COC(=O)CCC1CCCC1)Nc1ccc(Cl)cn1,-2,6,i,0,41*
Cc1ccc(NC(=O)[C@H](C)NC(=O)C2CCN(C(=O)[C@@H](N)CC(C)C)CC2)cc1,-2,-1,i,-2,22
CC(C)(C)NC(=O)CCN(/N=C/c1ccc([N+](=O)[O-])o1)C1=NS(=O)(=O)c2ccccc21,82*,-28,i,-10,11
CN(C(=O)CN1CCN(c2cc(-c3ccc(-c4ccccc4)cc3)ncn2)CC1)c1ccccc1,/,-2,/,4,0
O=C(N1CCOCC1)N1[C@H](COCc2ccccc2)C=CS1(=O)=O,/,7,/,0,-5
CN(C)c1ccc(C2Nc3cccc4cccc(c34)N2)cc1,7,-42,i,2,7
CC(C)(C)OC(=O)NCCCCCNC(=O)c1[nH]cnc1C(=O)N[C@@H](Cc1ccccc1)C(=O)OCc1ccccc1,109*,-5,+,3,18
CC(C)OC1=CC(=O)OC(c2cccc(Cl)c2)C1 (stereo unspecified),/,/,/,2,0
COc1cccc(Nc2ccccc2C(=O)O)c1,5,1,i,-3,6
O=C(COC(=O)c1ccccc1Nc1ccccc1)NCc1ccccc1,-10,-1,i,3,8
Cc1cc(C(=O)CSc2nc(N)cc(N)n2)c(C)n1-c1cccc(C(F)(F)F)c1,56*,-14,i,3,13
CCSc1ccc(-c2ccco2)nn1,79,7,i,-2,12
CC(NS(=O)(=O)c1ccc(F)cc1)C(=O)Nc1ccc2c(c1)OCCO2 (stereo unspecified),-6,2,i,0,12
COc1ccc(C(=S)N2CCOCC2)cc1OC(=O)c1ccc(C)cc1,-3,-7,i,2,6
C[n+]1cc(-c2ccccc2)n2c1CCCCC2,6,-103,+,-14,-4
O=C(O)COc1ccccc1/C=N/NC(=O)c1cccc(S(=O)(=O)N2CCOCC2)c1,2.2*,3,i,-3,7
Cc1ccc(S/C=C\C(=O)c2ccccc2)cc1,0,26,i,-38,42*
COc1ccc2oc(=Nc3cc(F)ccc3F)c(C(N)=O)cc2c1,+,12,+,-19,9
Cn1c(=O)c(=O)n(C)c2cc(S(=O)(=O)Nc3ccc4c(c3)OCCO4)ccc21,1,-4,i,2,11
CC1(C(=O)OCC(=O)Nc2cc(S(=O)(=O)N3CCOCC3)ccc2Cl)CC1(Cl)Cl (stereo unspecified),/,-21,/,1,3
SMILES,eIF4H inh,MLLE-PAM2 inh,PABP FP inh,MT1-MMP act inh,SKN-1 block
Cc1ccc(/C=C2\SC(=S)N(c3c(C)n(C)n(-c4ccccc4)c3=O)C2=O)cc1,3,47*,i,3,4
CC(C)(C)CN1CCNC(=O)C1CC(=O)NCCN1CCCc2ccccc21 (stereo unspecified),58*,18,i,-5,17
COc1ccc(OCc2cc(C(=O)N3CCCC(O)C3)no2)c2ccccc12 (stereo unspecified),8,11,i,-2,4
FC(F)(F)c1nc2nc(Cl)c(Cl)nc2[nH]1,/,-6,/,2,1
COC(=O)CSC1=C(C#N)C(=O)NC(c2ccccc2)S1 (stereo unspecified),-5,42*,i,-3,3
CN(C(=O)c1ccco1)c1nc(-c2ccccc2)cs1,-17,9,i,1,40*
CCOC(=O)N1CCN(S(=O)(=O)N2CCCC(C(=O)NC(C)c3ccccc3)C2)CC1 (stereo unspecified),3,7,i,0,11
O=C(CCS(=O)(=O)c1ccc(Br)cc1)NCc1cccs1,30,6,i,-3,-16
COc1ccc(NC(=O)c2cc(-c3cc(F)ccc3OC)n[nH]2)cn1,/,13,/,1,11
COc1ccccc1-c1csc(Nc2ccc(Oc3ccccc3)cc2)n1,/,-6,/,3,11
S=C(c1ccc(-c2ccccc2Cl)o1)N1CCOCC1,12,41*,i,-1,14
